Measured values published in ChEMBL document CHEMBL4308830, “Design, Synthesis, and Characterization of 4-Undecylpiperidine-2-carboxamides as Positive Allosteric Modulators of the Serotonin (5-HT) 5-HT2C Receptor” (J Med Chem, 2018).
The source made the active and inactive calls. The calls are words filed in the database; no cut-off is given here.

Assays:
[1] = target: 5-hydroxytryptamine receptor 2A (Homo sapiens, UniProt P28223); assay: Positive allosteric modulation of human 5-HT2AR expressed in CHO cells assessed as increase in 5-HT-induced intracellular calcium release at 0.000001 to 1 uM preincubated for 15 mins followed by 5-HT addition by calcium-4 dye based FLIPR assay; format: cell-based
Sequence of 5-hydroxytryptamine receptor 2A (P28223 whole entry): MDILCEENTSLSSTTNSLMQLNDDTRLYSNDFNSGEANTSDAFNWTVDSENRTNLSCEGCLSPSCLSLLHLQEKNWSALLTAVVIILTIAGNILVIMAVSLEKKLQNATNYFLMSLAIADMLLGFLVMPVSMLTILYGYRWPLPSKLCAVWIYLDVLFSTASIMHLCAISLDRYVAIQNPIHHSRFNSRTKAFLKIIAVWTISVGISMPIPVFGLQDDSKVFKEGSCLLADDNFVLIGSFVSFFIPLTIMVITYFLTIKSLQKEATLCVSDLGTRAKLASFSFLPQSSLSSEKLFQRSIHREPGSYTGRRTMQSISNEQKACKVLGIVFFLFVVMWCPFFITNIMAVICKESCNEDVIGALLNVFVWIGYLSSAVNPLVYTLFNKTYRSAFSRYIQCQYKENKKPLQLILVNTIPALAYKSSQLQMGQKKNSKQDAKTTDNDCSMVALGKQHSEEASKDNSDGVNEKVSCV
How it was run: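 Human 5-HT2AR-CHO cells, same calcium assay: Calcium 4 dye with probenecid. Compound (1 pM, 1 nM, 1 μM) was given 15 min before a 5-HT concentration–response (10 pM–10 μM). Peak fluorescence was fit by 4-parameter regression.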

Rattus norvegicus = assay: Suppression of spontaneous locomotor activity in Sprague-Dawley rat assessed as reduction in total vertical activity at 5 mg/kg, ip administered as single dose measured for 30 mins; format: functional, organism-based
How it was run: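 Male Sprague–Dawley rats naive to activity monitors (n = 7–8/group) received saline (1 mL/kg ip) or compound (0.5, 1 or 5 mg/kg ip) immediately before testing. Ambulations and vertical counts were taken in 5 min bins for 90 min and totalled over the first 30 min. Analysis: one-way ANOVA with Dunnett's comparisons to vehicle.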

## CCCCCCCCCCC[C@@H]1CCN[C@H](C(=O)NCC(O)CO)C1 (relative stereo)
[1]
  Activity: Not Active
Rattus norvegicus
  Activity: Active
